Measured values collected from several papers.
Lines come from different studies, so protocols differ.
AVPR2: Vasopressin V2 receptor (AVPR2, Homo sapiens, UniProt P30518)
APC: Adenomatous polyposis coli protein (APC, Homo sapiens, UniProt P25054)
HTR1E: 5-hydroxytryptamine receptor 1E (HTR1E, Homo sapiens, UniProt P28566)
Palmitoyl-protein thioesterase 1: Palmitoyl-protein thioesterase 1 (Homo sapiens, UniProt P50897)

| Compound | target | test | measurement | result |
| --- | --- | --- | --- | --- |
| CO[C@H]1C[C@@H]2CC[C@@H](C)[C@@](O)(O2)C(=O)C(=O)N2CCCC[C@H]2C(=O)O[C@H]([C@H](C)C[C@@H]2CC[C@@H](OC(=O)C(C)(CO)CO)[C@H](OC)C2)CC(=O)[C@H](C)/C=C(\C)[C@@H](O)[C@@H](OC)C(=O)[C@H](C)C[C@H](C)/C=C/C=C/C=C/1C | Ferroptosis suppressor protein 1 (AIFM2, Homo sapiens, UniProt Q9BRQ8) | binding, ITC | Kd | ~5.28 µM |
| CC1=NN(/C(=N/c2nnc(C)s2)Nc2ccc(C)c(C)c2)C(c2ccc(F)cc2)S1 (stereo not drawn) | AVPR2 | cAMP, positive allosteric modulator | EC50 | > 50 µM |
| CSc1nccc(C(=O)N[C@@H](CCC(=O)O)C(=O)N[C@@H](Cc2ccc3ccccc3c2)C(=O)N[C@@H](CC(C)C)C(=O)NC2CC2c2ccccc2)n1 (stereo partly drawn) | APC | binding, SPR | Kd | 0.62 µM |
| CN1CCC(=C2c3ccccc3C=Cc3ccccc32)CC1 | HTR1E | G protein activation, agonist, BRET | EC50 | 2.04 µM |
| CC1=NN(/C(=N/c2nnc(C)s2)Nc2ccc(C)c(C)c2)C(c2cccc(-c3ccccc3)c2)S1 (stereo not drawn) | AVPR2 | cAMP, positive allosteric modulator | EC50 | > 50 µM |
| Cc1nc2n(c(=O)c1CCN1CCC(c3noc4cc(F)ccc34)CC1)CCCC2O (stereo not drawn) | RNA cytidine acetyltransferase (Homo sapiens, UniProt Q9H0A0) | binding, ITC | Kd | 12.8 µM |
| COc1ccc(CC2NCCc3c2[nH]c2ccc(C)cc32)c(Cl)c1OC (stereo not drawn) | HTR1E | G protein activation, agonist, BRET | EC50 | 2.43 µM |
| N=C(N)NCCC[C@H](NC(=O)[C@@H](NC(=O)[C@H](Cc1cscn1)NC(=O)CCc1ccccc1)C1CCCCC1)C(=O)c1nc2ccccc2s1 | Transmembrane protease serine 6 (Homo sapiens, UniProt Q8IU80) | cell-free assay | Ki | ~5 nM |
| CC(C)C[C@H](NC(=O)[C@H](Cc1ccccc1)NC(=O)[C@H](CCC(=O)O)NC(=O)c1ccncn1)C(=O)NC1CC1c1ccccc1 (stereo partly drawn) | APC | binding, SPR | Kd | 67 µM |
| CN(C)c1ncnc2c1ncn2[C@@H]1O[C@H](CO)[C@@H](O)[C@H]1O | Adenosine receptor A3 (ADORA3, Homo sapiens, UniProt P0DMS8, L264Q) | G protein activation, agonist | EC50 | 3.5 µM |
| C=C[C@H]1C[N@@]2CC[C@H]1C[C@H]2[C@H](O)c1ccnc2ccc(OC)cc12 | Palmitoyl-protein thioesterase 1 | binding, MST | Kd | 0.256 µM |
| CSc1ncc(Br)c(C(=O)N[C@@H](CCC(=O)O)C(=O)N[C@@H](Cc2ccc3ccccc3c2)C(=O)N[C@@H](CC(C)C)C(=O)NC2CC2c2ccccc2)n1 (stereo partly drawn) | APC | binding, SPR | Kd | 0.58 µM |
| CC1=NN(/C(=N/c2nnc(C)s2)Nc2ccc(C)c(C)c2)C(c2ccc(C(F)(F)F)cc2)S1 (stereo not drawn) | AVPR2 | cAMP, positive allosteric modulator | EC50 | > 50 µM |
| CCN(CC)Cc1cc(Nc2ccnc3cc(Cl)ccc23)ccc1O | Palmitoyl-protein thioesterase 1 | binding, MST | Kd | 0.076 µM |
| CCN1CCC[C@H]1CNC(=O)c1c(O)c(Cl)cc(Cl)c1OC | HTR1E | G protein activation, agonist, BRET | EC50 | 0.49 µM |
| CC1=NN(/C(=N/c2nnc(C)s2)Nc2ccc(C)c(C)c2)C(c2cc(F)c(F)c(F)c2)S1 (stereo not drawn) | AVPR2 | cAMP, positive allosteric modulator | EC50 | > 50 µM |
| CN1CCC(=C2c3ccccc3Sc3ccccc32)CC1 | HTR1E | G protein activation, agonist, BRET | EC50 | 0.33 µM |

| Compound | target | test | measurement | result |
| --- | --- | --- | --- | --- |
| CN1CCN(Cc2ccc(CNc3cccc4c3CN(C)N(C3CCC(=O)NC3=O)C4=O)cc2)CC1 (stereo not drawn) | Cereblon/Casein kinase I alpha (CSNK1A1/CRBN, Homo sapiens, UniProt P48729+Q96SW2) | protein level, degrader, luciferase | DC50 | 92 nM |
| CC1=NN(/C(=N\c2ccccc2C)Nc2nnc(C)s2)C(c2ccc(C)cc2)S1 (stereo not drawn) | AVPR2 | cAMP, positive allosteric modulator | EC50 | 20.8 µM |
| CN1CCN2c3ccccc3Cc3ccccc3C2C1 (stereo not drawn) | HTR1E | G protein activation, agonist, BRET | EC50 | 0.123 µM |
| CC(C)C[C@H](NC(=O)[C@H](Cc1ccc2ccccc2c1)NC(=O)[C@H](CCC(=O)O)NC(=O)c1ccnc(F)c1)C(=O)NC1CC1c1ccccc1 (stereo partly drawn) | APC | ligand displacement, FP | IC50 | 42.7 µM |
| CCCCCCCC/C=C\CCCCCCCC(=O)O | Myoglobin (MB, Homo sapiens, UniProt P02144, K46M) | binding, absorbance | Kd | 13.1 µM |
| CC1=NN(/C(=N/c2nnc(C)s2)Nc2ccc(C)c(C)c2)C(c2ccc(C(C)(C)C)cc2)S1 (stereo not drawn) | AVPR2 | cAMP, positive allosteric modulator | EC50 | > 50 µM |
| O=C(CCCCCN1CCN(c2ccccc2-c2ccccc2)CC1)NC1CCCc2ccccc21 (stereo not drawn) | HTR1E | G protein activation, agonist, BRET | EC50 | 1.75 µM |
| [H]/N=C(\N/C(=N/[H])Nc1ccc(Cl)cc1)NC(C)C | Palmitoyl-protein thioesterase 1 | binding, MST | Kd | 0.808 µM |
| CCc1cccc(C(=O)N[C@@H](CCC(=O)O)C(=O)N[C@@H](Cc2ccc3ccccc3c2)C(=O)N[C@@H](CC(C)C)C(=O)NC2CC2c2ccccc2)c1 (stereo partly drawn) | APC | ligand displacement, FP | IC50 | 25.1 µM |
| CC(C)=CCNc1ncnc2c1ncn2[C@@H]1O[C@H](CO)[C@@H](O)[C@H]1O | Adenosine receptor A3 (ADORA3, Homo sapiens, UniProt P0DMS8, L264F) | G protein activation, agonist | EC50 | 3.4 µM |
| CN1CCc2cc(Cl)c(O)cc2[C@@H](c2ccccc2)C1 | HTR1E | G protein activation, agonist, BRET | EC50 | 3.9 µM |
| O=C1c2ccccc2-n2c1nc1ccccc1c2=O | Glutathione S-transferase P (GSTP1, Homo sapiens, UniProt P09211) | binding | Kd | 30.1 µM |
| CC1=NN(/C(=N/c2nnc(C)s2)Nc2ccc(C)c(C)c2)C(c2ccsc2)S1 (stereo not drawn) | AVPR2 | cAMP, positive allosteric modulator | EC50 | > 50 µM |
| CC(C)C[C@H](NC(=O)[C@H](Cc1ccc2ccccc2c1)NC(=O)[C@H](CCC(=O)O)NC(=O)c1cccc([N+](=O)[O-])c1)C(=O)NC1CC1c1ccccc1 (stereo partly drawn) | APC | ligand displacement, FP | IC50 | 41.7 µM |
| CC1=NN(/C(=N/c2nnc(C)s2)Nc2ccc(C)c(C)c2)C(c2ccc(-c3ccccc3C(F)(F)F)cc2)S1 (stereo not drawn) | AVPR2 | cAMP, positive allosteric modulator | EC50 | 36 µM |
| CC(C)C[C@H](NC(=O)[C@H](CC1CC1)NC(=O)[C@H](CCC(=O)O)NC(=O)c1ccncn1)C(=O)NC1CC1c1ccccc1 (stereo partly drawn) | APC | binding, SPR | Kd | 32 µM |
